# Source: PubChem BioAssay (Sanford-Burnham Center for Chemical Genomics)
# Most compounds without a hit are left out; they make up all but 3.1% or so of the library.
# SENP7 block = SENP7 protease inhibitors, primary screen, biochemical, luminescence, uHTS; Sentrin-specific protease 7 (Homo sapiens), Q9BQF6; recombinant SENP7, Z-RLRGG-aminoluciferin luminescence, 40 min; 1.5% of 330,000 active; inhibition, % at 5 µM;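 active = inhibition above about 50% at the single test dose, limit read from the data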;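 note: plate controls were DMSO with enzyme for no effect and no enzyme buffer wells for full effect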
# Target sequence (Q9BQF6 706-1050 limits assumed): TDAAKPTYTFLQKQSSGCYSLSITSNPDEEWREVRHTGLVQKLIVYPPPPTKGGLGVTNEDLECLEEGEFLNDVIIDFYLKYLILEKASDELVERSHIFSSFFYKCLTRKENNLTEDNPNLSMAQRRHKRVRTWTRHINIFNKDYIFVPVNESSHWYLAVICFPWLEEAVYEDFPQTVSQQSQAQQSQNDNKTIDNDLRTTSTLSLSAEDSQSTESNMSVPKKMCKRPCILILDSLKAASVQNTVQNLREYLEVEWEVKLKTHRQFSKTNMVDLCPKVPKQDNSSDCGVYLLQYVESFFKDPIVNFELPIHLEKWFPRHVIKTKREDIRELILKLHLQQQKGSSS
# SENP8 block-1 = SENP8 protease inhibitors, primary screen, biochemical, luminescence; purified SENP8, Z-RLRGG-aminoluciferin cleavage; inhibition, % at 10 µM; 1.2% of 330,000 active; AID 2540, 2010; in the data active = inhibition above about 50%
# SENP6 inh = SENP6 protease inhibitors, primary screen, biochemical, luminescence, uHTS. Recombinant SENP6 catalytic domain, aminoluciferin luminescence. 1.8% of 330,000 active. AID 2599, 2010. Sentrin-specific protease 6 (Homo sapiens), Q9GZR1. inhibition, % at 10 µM;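 active = inhibition above about 50% at the single tested dose, limit read from the data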;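 note: plate controls were DMSO wells with enzyme for no effect and DMSO wells lacking enzyme for full effect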
# UBC13 inh = UBC13 polyubiquitin chain formation inhibitors, primary screen, biochemical, TR-FRET, uHTS. Ubiquitin-conjugating enzyme E2 N (Homo sapiens), P61088. inhibition, % at 20 µM. 0.47% of 330,000 active. AID 485273, 2010; in the data active = inhibition above about 45%, passing the limit was not always enough
# Apaf1 inhib = inhibitors of human Apaf-1 apoptosome, primary screen, biochemical, DEVD-Rh110 fluorescence, uHTS; Apoptotic protease-activating factor 1 (Homo sapiens), O14727; reconstituted apoptosome caspase-3 activity; inhibition, % at 20 µM; 0.71% of 330,000 active; AID 489030, 2010; active = inhibition of at least 40% at 20 µM;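 note: plate controls were DMSO wells for no effect and DEVD-CHO caspase inhibitor wells for full effect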
#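 Material: reconstituted apoptosome with Apaf-1, cytochrome c, caspase-9, procaspase-3, dATP / Buffer or medium: pH 7.5 Hepes buffer with CHAPS, BSA, DTT / Also added: cytochrome c with DEVD-Rh110 / Schedule: compound with Apaf-1, dATP, procaspase-3 30 min, then 50 min reaction, room temperature / Technique: rhodamine 110 fluorescence at Ex 480/Em 540 nm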
# SENP8 block-2 = human SENP8 protease inhibitors, primary screen, biochemical, fluorescence, Nedd8 protein substrate, uHTS | Sentrin-specific protease 8 (Homo sapiens), Q96LD8 | AID 602440, 2012 | 0.64% of 360,000 active | inhibition, % at 20 µM | recombinant SENP8; in the data active = inhibition mostly above about 40%, no sharp cut-off; inactive = mostly below about 27%
# Casp3 UBC13 ctr = CASP3 inhibitor validation, counterassay for project on UBE2N polyubiquitination blockers, biochemical, one dose; shares compounds with UBC13 inh; Recombinant caspase-3, Caspase-Glo 3/7 luminescence, 60 min; inhibition, % at 20 µM; 4% of 1,400 active;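 active = mean inhibition across replicates above about 26%, limit read from the data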;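 note: plate controls were DMSO with caspase-3 for no effect and DMSO wells lacking enzyme for full effect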
# Target sequence (P42574 whole entry, looked up): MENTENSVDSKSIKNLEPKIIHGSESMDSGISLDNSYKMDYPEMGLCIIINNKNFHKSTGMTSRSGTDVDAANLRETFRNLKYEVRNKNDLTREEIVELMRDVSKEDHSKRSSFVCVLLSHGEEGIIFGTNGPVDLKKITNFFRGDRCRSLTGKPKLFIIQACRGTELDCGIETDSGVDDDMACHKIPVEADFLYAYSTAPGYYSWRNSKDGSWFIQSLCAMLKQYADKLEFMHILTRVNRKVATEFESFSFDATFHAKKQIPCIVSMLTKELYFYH
# UBC13 conf = UBC13 polyubiquitination inhibitors, single-point retest, confirmation, biochemical, TR-FRET, single concentration; 68% of 1,400 active; inhibition, % at 10 µM; shares compounds with UBC13 inh; in the data active = inhibition above about 45%
# Apaf-1 inh conf2 = Apaf-1 inhibitors, single-dose retest, confirmation, biochemical, fluorescence, DEVD-Rh110, 20 µM | shares compounds with Apaf1 inhib | reconstituted apoptosome, caspase-3 DEVD-Rh110 fluorescence | inhibition, % at 20 µM | 25% of 1,800 active;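 active = mean inhibition of at least 40% at 20 µM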;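 note: plate controls were DMSO wells for no effect and DEVD-CHO caspase inhibitor control wells for full effect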
# Rh110 interf inh = Rh110 fluorescence interference by putative Apaf-1 inhibitors, confirmation, artefact control for Apaf-1 inhibitor project, biochemical, 20 µM. shares compounds with Apaf1 inhib. quenched caspase reaction. activation (fluorescence interference), % at 20 µM. 1,800 tested, under 10 active. AID 504615, 2011;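 active = signal rise of 40% or more at 20 µM, treated as a fluorescence artifact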
# Apaf1 inh interf = fluorescence interference of Apaf-1 inhibitor hits, dose response, artefact control for Apaf-1 inhibitor project. 460 tested, under 10 active. fluorescence interference counterscreen, Apaf-1 assay format. IC50, µM. shares compounds with Apaf1 inhib; call rule not given here
# * marks the source's active call; other numbers are inactive results; i = inactive; . = not tested or not shown; ! = not confirmed by another sample.
SMILES,SENP7 block,SENP8 block-1,SENP6 inh,UBC13 inh,Apaf1 inhib,SENP8 block-2,Apaf-1 inh conf2,Rh110 interf inh,others
CC[C@@H](CO)NC(=O)[C@@H]1C=C2c3cccc4c3c(cn4C)C[C@H]2N(C)C1,20,13,38,-39,69*!,-384,17,0,
CCCCCCCSc1cc(OC)c(CCN(C)C)cc1OC,-3,-10,-6,50*,56*,-13,13,11,Casp3 UBC13 ctr=-3;UBC13 conf=56*
O=C1NCN(c2ccccc2)C12CCN(C(c1cccc3ccccc13)c1nnnn1C1CCCC1)CC2 (stereo not drawn),.,.,.,.,.,16,.,.,
CCCCCn1c(N)c(C(=O)NCCN2CCOCC2)c2nc3ccccc3nc21,3,9,11,11,32,-490,.,.,
CCCCCCCCn1sccc1=O,-7,-7,-6,34,-9,11,.,.,
CN(C)CC(C(=O)Cc1ccccc1)c1ccccc1 (stereo not drawn),.,.,.,.,.,8,.,.,
O=c1[nH]c2ccccc2n1C1CCN(CCCC(c2ccc(F)cc2)c2ccc(F)cc2)CC1,9,-6,-4,40,56*,2,14,2,
CSCCC(c1nnnn1Cc1ccccc1)N1CCC2(CC1)C(=O)NCN2c1ccccc1 (stereo not drawn),.,.,.,.,.,26,.,.,
Nc1c(C(=O)OCC2CCCO2)c2nc3ccccc3nc2n1Cc1cccs1 (stereo not drawn),10,15,18,5,56*,-480,23,5,
CCN(CC)c1ccc(C=C2C(=O)N(C)C(=S)N(C)C2=O)o1,5,4,3,i,-8,18,.,.,
CNc1ccc2nc3ccccc3[n+](C)c2c1,30,47,66*,i,89*,72*,62*,9,Apaf1 inh interf=>100
COCCCNC(=O)c1c(NC(=O)c2ccco2)n(Cc2ccccc2)c2nc3ccccc3nc12,21,3,34,20,71*,-416,-51,8,Apaf1 inh interf=>100
O=C(NP(=O)(N1CC1)N1CC1)c1cc(I)ccc1I,.,.,.,.,.,14,.,.,
CCN(CC)c1ccc(N=Cc2c(O)n(-c3cc(OC)ccc3OC)c(=O)[nH]c2=O)cc1,-3,-7,0,-31,48*,-12,13,1,
Cc1ccc(C[n+]2c(-c3ccc(C)cc3)cc(-c3ccc(C)cc3)cc2-c2ccc(C)cc2)cc1,-11,-19,-36,29,79*,-488,37,7,
CCOC(=O)c1c(N)n(Cc2ccco2)c2nc3ccccc3nc12,-2,7,14,2,28,-316,.,.,
CCCCCn1c(=O)c(C(=O)Nc2ccccc2S(N)(=O)=O)c(O)c2ccccc21,-1,0,-3,8,13,-63,.,.,
Clc1ccc(C(c2ccc(Cl)cc2)n2cc[n+](CC(OCc3ccc(Cl)cc3Cl)c3ccc(Cl)cc3Cl)c2)cc1 (stereo not drawn),1,-30,-33,104*,89*,15,79*,8,Casp3 UBC13 ctr=-3;UBC13 conf=106*;Apaf1 inh interf=>100
COCCOC(=O)c1c(N)n(Cc2ccco2)c2nc3ccccc3nc12,13,-4,15,-11,27,-470,.,.,
Cc1nc2c(=O)n(C)c(=O)nc-2n(C)n1,96*,96*,87*,-23,99*,132*,100*,-3,Apaf1 inh interf=>100
O=C1C(=O)c2ccccc2-c2ccccc21,97*,93*,97*,-160,99*,108*,99*,5,Apaf1 inh interf=>100
CN1CCN(c2ccc([N+](=O)[O-])c3cccnc23)CC1,3,5,11,-41,15,28,.,.,
C[C@@H]1CN([C@@H](C)CO)C(=O)CCCn2cc(nn2)CO[C@H]1CN(C)C(=O)Oc1cccc2ccccc12,.,.,.,.,.,4,.,.,
CCC(c1nnnn1-c1ccc2c(c1)OCCO2)N1CCC2(CC1)C(=O)NCN2c1ccccc1 (stereo not drawn),.,.,.,.,.,18,.,.,
COCCOC(=O)c1c(N)n(Cc2ccc(OC)cc2)c2nc3ccccc3nc12,29,11,15,-10,66*,i,21,9,
SMILES,SENP7 block,SENP8 block-1,SENP6 inh,UBC13 inh,Apaf1 inhib,SENP8 block-2,Apaf-1 inh conf2,Rh110 interf inh,others
COc1ccc(P2(=O)Nc3ccccc3N2)cc1,5,9,24,-14,49*,-23,21,8,
CCN(CCO)c1ccc(N=Cc2c(O)n(C)c(=S)[nH]c2=O)cc1,54*,8,40,-252,51*,55*,16,-7,
COc1ccc2c(c1O)-c1c(OC)c(OC)cc3c1[C@H](C2)N(C)CC3,0,4,-1,9,-1,-17,.,.,
NC(N)=N/N=C/c1ccc(N(c2ccccc2)c2ccccc2)cc1,3,-11,-41,107*,61*,-317,43*,3,Casp3 UBC13 ctr=-6;UBC13 conf=119*;Apaf1 inh interf=>100
CCCN1CCc2cccc3c2[C@H]1Cc1ccc(O)c(O)c1-3,1,-4,25,-4,53*,-59,13,10,
CCOC(=O)CNC(=O)N1Cc2cc(-c3cccc(F)c3)ccc2-n2nncc2C1,.,.,.,.,.,9,.,.,
COc1cccc(C(c2nnnn2Cc2ccccc2)N2CCC3(CC2)C(=O)NCN3c2ccccc2)c1OC (stereo not drawn),.,.,.,.,.,15,.,.,
CC(C)CNC(=O)c1c(N)n(Cc2ccco2)c2nc3ccccc3nc12,10,12,17,-13,45*,-331,32,18,
c1cncc(C2Nc3cccc4cccc(c34)N2)c1,3,14,35,-45,42*,52*,11,1,
CC(=O)OC1CC2OC3C=C(C)CCC3(C)C1(C)C21CO1 (stereo not drawn),.,.,.,.,.,21,.,.,
O=c1[nH]c2ccccc2n1C1CCN(C(c2cc3ccccc3o2)c2nnnn2-c2ccc3c(c2)OCCO3)CC1 (stereo not drawn),.,.,.,.,.,22,.,.,
